In brackets after ≈: the same amount, converted by molar mass.
Assays:
[1] = Cmax in liver of mice at the oral dose of 50 mg/kg; assay type: ADME, organism-based; parameters: dose 50 mg/kg, route oral; details: mouse
[2] = system: Streptococcus pneumoniae; assay: Antibacterial activity against Streptococcus pneumoniae PSCB-0541; assay type: functional
Method in brief: (§1)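 MICs were determined by broth microdilution following NCCLS guidelines. The test panel includes erythromycin-susceptible strains and erythromycin-resistant strains with constitutive or inducible MLSB phenotypes or with efflux resistance.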

[3] = system: Streptococcus pyogenes; assay: Antibacterial activity against Streptococcus pyogenes PSCB-0543; assay type: functional; method in brief: as §1
[4] = Cmax in spleen of mice at the oral dose of 50 mg/kg; assay type: ADME, organism-based; parameters: dose 50 mg/kg, route oral; details: mouse
[5] = system: Mus musculus; assay: T2 in spleen of mice at the oral dose of 50 mg/kg; assay type: ADME, organism-based; parameters: dose 50 mg/kg, route oral; details: in vivo
[6] = Tmax in brain of mice at the oral dose of 50 mg/kg; assay type: ADME, organism-based; parameters: dose 50 mg/kg, route oral; details: mouse
[7] = Tmax in lungs of mice at the oral dose of 50 mg/kg; assay type: ADME, organism-based, Lung; parameters: dose 50 mg/kg, route oral; details: mouse
[8] = system: Enterococcus faecalis; assay: Antibacterial activity against Enterococcus faecalis ATCC 29212; assay type: functional; method in brief: as §1
[9] = system: Mus musculus; assay: C2 in liver of mice at the oral dose of 50 mg/kg; assay type: ADME, organism-based; parameters: dose 50 mg/kg, route oral; details: in vivo
[10] = system: Mus musculus; assay: T2 in lungs of mice at the oral dose of 50 mg/kg; assay type: ADME, organism-based, Lung; parameters: dose 50 mg/kg, route oral; details: in vivo
[11] = system: Haemophilus influenzae; assay: Antibacterial activity against Haemophilus influenzae ATCC 49247; assay type: functional; method in brief: as §1
[12] = Cmax in lungs of mice at the oral dose of 50 mg/kg; assay type: ADME, organism-based, Lung; parameters: dose 50 mg/kg, route oral; details: mouse
[13] = system: Staphylococcus aureus; assay: Antibacterial activity against Staphylococcus aureus ATCC 13709; assay type: functional; method in brief: as §1
[14] = system: Staphylococcus aureus; assay: Antibacterial activity against Staphylococcus aureus PSCB-0330; assay type: functional; method in brief: as §1
[15] = Tmax in liver of mice at the oral dose of 50 mg/kg; assay type: ADME, organism-based; parameters: dose 50 mg/kg, route oral; details: mouse
[16] = system: Mus musculus; assay: T2 in liver of mice at the oral dose of 50 mg/kg; assay type: ADME, organism-based; parameters: dose 50 mg/kg, route oral; details: in vivo
[17] = system: Streptococcus pyogenes; assay: Antibacterial activity against Streptococcus pyogenes PSCB-0545; assay type: functional; method in brief: as §1
[18] = Tmax in kidney of mice at the oral dose of 50 mg/kg; assay type: ADME, organism-based; parameters: dose 50 mg/kg, route oral; details: mouse
[19] = Cmax in kidney of mice at the oral dose of 50 mg/kg; assay type: ADME, organism-based; parameters: dose 50 mg/kg, route oral; details: mouse
[20] = system: Mus musculus; assay: T2 in kidney of mice at the oral dose of 50 mg/kg; assay type: ADME, organism-based; parameters: dose 50 mg/kg, route oral; details: in vivo
[21] = system: Staphylococcus aureus; assay: Antibacterial activity against Staphylococcus aureus PSCB-0331; assay type: functional; method in brief: as §1
[22] = system: Mus musculus; assay: C2 in spleen of mice at the oral dose of 50 mg/kg; assay type: ADME, organism-based; parameters: dose 50 mg/kg, route oral; details: in vivo
[23] = system: Mus musculus; assay: C2 in kidney of mice at the oral dose of 50 mg/kg; assay type: ADME, organism-based; parameters: dose 50 mg/kg, route oral; details: in vivo
[24] = system: Mus musculus; assay: C2 in lungs of mice at the oral dose of 50 mg/kg; assay type: ADME, organism-based, Lung; parameters: dose 50 mg/kg, route oral; details: in vivo
[25] = system: Staphylococcus aureus; assay: Antibacterial activity against Staphylococcus aureus PSCB-0538; assay type: functional; method in brief: as §1
[26] = system: Escherichia coli; assay: Antibacterial activity against Escherichia coli ATCC […]; assay type: functional; method in brief: as §1
[27] = Tmax in spleen of mice at the oral dose of 50 mg/kg; assay type: ADME, organism-based; parameters: dose 50 mg/kg, route oral; details: mouse

- Cmax [1]: 33300 ng/g
- MIC [2]: 2 µg/mL (≈ 2.46 µM)
- MIC [3]: 0.5 µg/mL (≈ 0.616 µM)
- Cmax [4]: 7970 ng/g
- T2 [5]: 2 h
- Tmax [6]: 0 h
- Tmax [7]: 2 h
- MIC [8]: 1 µg/mL (≈ 1.23 µM)
- C2 [9]: 24.43 µg/g
- T2 [10]: 0.5 h
- MIC [11]: 4 µg/mL (≈ 4.93 µM)
- Cmax [12]: 10400 ng/g
- MIC [13]: 0.25 µg/mL (≈ 0.308 µM)
- MIC [14]: 128 µg/mL (≈ 158 µM)
- Tmax [15]: 2 h
- T2 [16]: 4 h
- MIC [17]: 0.5 µg/mL (≈ 0.616 µM)
- Tmax [18]: 2 h
- Cmax [19]: 14300 ng/g
- T2 [20]: 4 h
- MIC [21]: 0.5 µg/mL (≈ 0.616 µM)
- C2 [22]: 7 µg/g
- C2 [23]: 4.58 µg/g
- C2 [24]: 10.24 µg/g
- MIC [25]: 0.25 µg/mL (≈ 0.308 µM)
- MIC [26]: 128 µg/mL (≈ 158 µM)
- Tmax [27]: 0.5 h
SMILES: CC[C@H]1OC(=O)C[C@@H](O)[C@H](C)[C@@H](OC2OC(C)C(O)C(N(C)C)C2O)[C@@H](C/C=C/C(C)=O)C[C@@H](C)C(=O)/C=C/C(C)=C/[C@@H]1COC1OC(C)C(O)C(OC)C1OC (some centres not stated)
